# From paper PMC9804109 (Current Research in Pharmacology and Drug Discovery, 2022)
# What was measured:
# [1] = system: LN-229 cells; assay: MitoSOX flow cytometry of mitochondrial ROS, LN-229; assay type: cell-based, human; conditions: cytochrome c reductase inhibitor as control
# Summary of the method: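 Cells trypsinised, washed and suspended in HBSS at 1 × 10^6 cells/mL, then exposed to test compound (0.2 or 1 mM) in HBSS for 2 h. Stained with 5 μM MitoSOX for 20 min at 37 °C and read by flow cytometry in the red channel. Antimycin A served as the ROS-promoting control. Mean channel fluorescence ± SEM, n = 3; two-way ANOVA with Bonferroni post-test vs untreated.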
# [2] = system: melanoma cells; conditions: ref Le Gal et al., 2015; cited from earlier work
# [3] = system: V79 lung fibroblasts; conditions: ref Grosicka-Maciąg et al., 2011; cited from earlier work
# [4] = system: trypsin; conditions: previous HPLC conditions; ref Akhmadishina et al., 2018; cited from earlier work
compound,measurement,setting,value
CCCCCC[C@H]1C(=O)O[C@H](C)[C@H](NC(=O)c2cccc(NC=O)c2O)C(=O)O[C@@H](C)[C@@H]1OC(=O)CC(C)C [antimycin A],effect on mitochondrial ROS (MitoSOX),[1],lack of ROS-promoting effect
Cc1c(C)c2c(c(C)c1O)CCC(C)(C(=O)O)O2 (centres unmarked) [Trolox],elevation of GSH/GSSG ratio,[2],ca. 2.5 times
"CC(=O)N[C@@H](CS)C(=O)O [N-acetylcysteine (NAC), N-acetylcysteine]",elevation of GSH/GSSG ratio,[2],~3.8 times
same,increase of both GSH and GSSG levels,[3],up to 2 times
YRFK-NH2,half-time of cleavage by trypsin,[4],6 h
